B2AR ag: beta2AR agonists driving receptor internalization, primary screen, cell-based, FAP fluorogen, flow cytometry; response, % (no concentration beside the values); AID 504454, 2011; 0.43% of 340,000 active; Am2.2-beta2AR cells;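 active means response above a set limit, near 3 SD of response in nonfluorescent compounds, cut at about 42% in these data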
Target sequence (P07550 whole entry, looked up): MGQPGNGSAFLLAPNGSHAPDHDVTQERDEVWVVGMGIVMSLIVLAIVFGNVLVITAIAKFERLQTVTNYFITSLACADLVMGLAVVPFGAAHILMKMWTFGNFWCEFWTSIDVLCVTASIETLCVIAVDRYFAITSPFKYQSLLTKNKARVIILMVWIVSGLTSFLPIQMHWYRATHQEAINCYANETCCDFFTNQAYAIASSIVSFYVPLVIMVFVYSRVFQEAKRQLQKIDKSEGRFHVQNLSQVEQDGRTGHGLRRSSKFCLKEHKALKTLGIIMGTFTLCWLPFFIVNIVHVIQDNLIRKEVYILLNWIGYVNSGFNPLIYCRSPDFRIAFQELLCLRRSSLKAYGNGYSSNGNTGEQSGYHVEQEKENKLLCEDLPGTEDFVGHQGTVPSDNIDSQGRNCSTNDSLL
NadD block: inhibitors of S. aureus NadD, primary screen, biochemical, colorimetric, uHTS; Nicotinate-nucleotide adenylyltransferase NadD (Staphylococcus aureus N315); purified NadD enzyme, colorimetric absorbance read-out; inhibition, % at 20 µM; 0.78% of 360,000 active; AID 602399, 2012; in the data active means inhibition above about 26%
ABHD5 PLIN5 PPI: ABHD5-PLIN5 interaction inhibitors, primary screen, cell lysate, split luciferase complementation, luminescence | inhibition, % at 4 µM | 0.78% of 360,000 active | Split G. princeps luciferase complementation, 4 h;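 active means inhibition above the mean inhibition across every tested compound plus 3 SD, cut at about 22% in these data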
GRK2 aptamer HTS: compounds blocking aptamer binding on GRK2 – biochemical, human GRK2, bead flow cytometry, HTS, primary screen; Beta-adrenergic receptor kinase 1 (Homo sapiens), P25098; FAM-aptamer displacement from GRK2; inhibition of aptamer binding, % at 10 µM; 0.59% of 330,000 active;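 active means inhibition of aptamer binding above 40%, roughly 3 SD of noise, on plates passing a quality check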;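 further: median bead fluorescence of bound FAM aptamer so fluorescent compounds give negative values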
SENP1 inh: human SENP1 catalytic domain inhibitors, primary screen, biochemical, FRET, uHTS; Sentrin-specific protease 1 (Homo sapiens), Q9P0U3; recombinant SENP1 catalytic domain, CyPet-SUMO1-YPet FRET cleavage; inhibition, % at 10 µM; 0.21% of 360,000 active;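 active means inhibition at least 30% at 10 µM, raw YFP signal under a set limit, fluorescence ratio 0.5 to 1.5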
Target sequence (Q9P0U3 419-644 limits assumed): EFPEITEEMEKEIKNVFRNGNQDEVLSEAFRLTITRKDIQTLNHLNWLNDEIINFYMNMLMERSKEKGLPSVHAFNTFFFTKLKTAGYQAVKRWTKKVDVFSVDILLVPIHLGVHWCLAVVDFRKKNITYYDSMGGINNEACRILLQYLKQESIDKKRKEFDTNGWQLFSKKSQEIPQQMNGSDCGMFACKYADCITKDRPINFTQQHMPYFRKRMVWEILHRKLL
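Material – human SENP1 catalytic domain · Input – SENP1 enzyme, 20 pM final · Compound dosing – single concentration of 10 µM compound, 0.5% DMSO final · Timing – enzyme reaction for 50 min at room temperature, dark · Measured by – FRET fluorescence in CFP and YFP emission channels · Control set – no-enzyme wells low, DMSO-plus-enzyme wells high control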
ABHD5-PLIN5 conf: ABHD5-PLIN5 interaction inhibitors, confirmation, biochemical, luminescence; shares compounds with ABHD5 PLIN5 PPI; inhibition, % at 4 µM; 67% of 2,200 active; in the data active means inhibition above about 23%
HNF4 counter: HNF4 dimerization inhibitors, counter-screen for ABHD5-PLIN5 interaction inhibitor project, biochemical, split-luciferase complementation, luminescence | inhibition, % at 4 µM | shares compounds with ABHD5 PLIN5 PPI | 77% of 2,200 active;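 active means mean inhibition across replicate wells exceeding the computed hit threshold, cut at about 13% in these data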;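 further: light from luciferase halves that rejoin when HNF4 fusion proteins dimerize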
NadD inh conf: inhibitors of S. aureus NadD, confirmation, biochemical, colorimetric, single concentration; 13% of 2,000 active; inhibition, % at 20 µM; shares compounds with NadD block; AID 624309, 2012; purified S. aureus NadD, colorimetric enzyme assay; in the data active means inhibition mostly above about 42%, no sharp cut-off; inactive means mostly below about 42%
SENP1 inh conf: human SENP1 catalytic domain inhibitors, confirmation, biochemical, FRET endpoint, single concentration. shares compounds with SENP1 inh. recombinant SENP1, CyPet-SUMO1-YPet FRET cleavage. inhibition, % at 10 µM. 34% of 520 active; in the data active means inhibition mostly above about 35%, no sharp cut-off; inactive means mostly below about 32%
SENP1 kinetic: human SENP1 catalytic domain inhibitors, confirmation, biochemical, kinetic FRET, single concentration; inhibition, % at 10 µM; 26% of 520 active; shares compounds with SENP1 inh; recombinant SENP1, CyPet-SUMO1-YPet FRET kinetic cleavage; in the data active means inhibition mostly above about 32%, no sharp cut-off; inactive means mostly below about 29%
Numbers stand for hits; i = inactive; nt = no result given. A selection: hits, their analogues and other compounds. The true share with any hit is near 2.5%.

SMILES	B2AR ag	NadD block	ABHD5 PLIN5 PPI	GRK2 aptamer HTS	SENP1 inh	NadD inh conf	others
Cc1ccc(CNC(=O)CC(C)S(=O)(=O)c2ccc3c(c2)NC(=O)CS3)o1 (stereo not drawn)	i	i	38	i	36	nt	ABHD5-PLIN5 conf=i;HNF4 counter=22;SENP1 inh conf=i;SENP1 kinetic=24
COc1ccc(C)cc1NC(=O)CCNC(=O)Cn1cnc2ccccc2c1=O	i	i	i	i	i	nt
CC(C)C[C@H]1CN([C@@H](CC(C)C)CN2CCC[C@H]2CN2C(=O)C(=O)NC[C@@H]2Cc2ccc(O)cc2)C(=O)C(=O)N1CC1CCCCCC1	nt	30	i	nt	i	i
Nc1nc(COc2ccccc2C=O)nc(Nc2ccccc2)n1	i	29	i	i	i	36
CCn1c(N2CCN(C(=S)NCC(C)C)CC2)nc2ccccc21	i	i	i	i	i	nt
COc1cc(SC#N)ccc1N=Cc1c(C)[nH]n(-c2ccc(C)cc2C)c1=O	i	i	27	i	67	nt	ABHD5-PLIN5 conf=38;HNF4 counter=26;SENP1 inh conf=38;SENP1 kinetic=34
CCOC(=O)/C=C/C(=O)OCC(=O)Nc1ccc(C)cc1	i	i	i	i	i	nt
O=C(N[C@H]1C/C=C\C[C@H](CC(=O)N(CCO)Cc2ccccc2)C(=O)N[C@H](Cc2c[nH]c3ccccc23)COC1=O)OCC1c2ccccc2-c2ccccc21	i	32	i	i	i	i
COc1cc(/C=N/NC(=O)COc2c(C)cc([N+](=O)[O-])cc2C)ccc1OC(=O)c1ccccc1Br	i	33	i	i	i	i
Cc1ccc2cc(C)c(SCC(=O)NCc3ccco3)nc2c1	i	i	i	i	i	nt
Cc1cccc[n+]1CC(=O)/C=C1\N(C)c2ccccc2C1(C)C	i	i	i	i	i	nt
c1ccc(-c2cc(-c3nn4c(-c5ccco5)nnc4s3)c3ccccc3n2)cc1	i	47	i	i	i	i
CCN(C(=O)COC(=O)CCC(=O)c1ccc(C)cc1)c1c(N)n(Cc2ccccc2)c(=O)[nH]c1=O	i	i	i	nt	i	nt
Cc1[nH]c(=O)nc(NN=Cc2ccc(Cl)cc2)c1C(=O)Nc1ccc(Cl)cc1	i	i	i	nt	i	nt
COc1ccc(OC)c(/C=N/N2CCN(c3ccc(Cl)cc3)CC2)c1	i	i	i	i	i	nt
O=C(NCCc1c[nH]c2ccccc12)C1CCC(Cn2c(=S)[nH]c3ccccc3c2=O)CC1 (stereo not drawn)	i	33	i	i	i	i
O=c1c2c3nc4ccccc4nc3n(Cc3ccccc3)c2ncn1Cc1ccco1	i	39	44	nt	i	i	ABHD5-PLIN5 conf=96;HNF4 counter=95
O=C(N/N=C/c1cn(-c2cccs2)nc1-c1ccccc1)c1ccccc1O	i	34	i	i	i	i
O=C(CSc1nc2ccccc2c(=O)n1-c1ccccc1)N/N=C/C=C/c1ccccc1[N+](=O)[O-]	i	i	i	i	i	nt
Cc1ccc(-n2nc3c(c2NC(=O)/C=C\c2ccc4c(c2)OCO4)CSC3)cc1	i	41	i	i	i	62
CCN(CC(=O)NCc1cccs1)C(=O)c1cccc(S(=O)(=O)N(C)C)c1	i	i	i	i	i	nt
O=C1NC(Cc2ccccc2)C(=O)Nc2ccc(Br)cc21 (stereo not drawn)	i	i	i	i	i	nt
O=S(=O)(Nc1cccc(-c2ccc(N3CCCCCC3)nn2)c1)c1ccccc1Cl	i	50	i	i	i	i
CCCCn1c(SCC(=O)NNC(=O)c2ccccc2)n[nH]c1=O	i	i	i	i	i	nt
CCCCn1c(-c2ccc(C(C)(C)C)cc2)nc2cc3[nH]c(=O)c(C(C)C)nc3cc21	i	36	i	i	i	i
SMILES	B2AR ag	NadD block	ABHD5 PLIN5 PPI	GRK2 aptamer HTS	SENP1 inh	NadD inh conf	others
CC1Sc2ccc(S(=O)(=O)CCC(=O)Nc3ccc(C(C)C)cc3)cc2NC1=O (stereo not drawn)	i	i	i	i	i	nt
S=C(Nc1ccc(Oc2ccc(NC(=S)NC3CCCCC3)cc2)cc1)NC1CCCCC1	i	35	i	i	i	i
O=C1C(Cl)=C(N2CCCCCC2)C(=O)N1c1ccc(Cl)cc1	i	i	i	i	i	nt
N#Cc1ccc(CN2CCN(C(=O)CNC(=O)Cc3ccccc3)CC2)cc1	i	i	i	nt	i	nt
CC(C)c1ccc(NC(=O)CSc2nc3ccsc3c(=O)n2Cc2ccc(C(=O)O)cc2)cc1	i	32	i	i	i	i
Cc1ccccc1-n1c(SCC(=O)N/N=C/C=C/c2ccccc2[N+](=O)[O-])nc2ccccc2c1=O	i	33	i	i	i	i
Cc1cccn2c(=O)c3cc(C(=O)NCc4ccco4)c(=N)n(CCc4ccccc4)c3nc12	i	i	i	i	i	nt
CC(=O)Oc1ccc(N(C(C)=O)S(=O)(=O)c2ccccc2)c2ccccc12	nt	i	i	nt	i	nt
COc1cc(C=O)c(Br)cc1OCc1ccc(C)cc1	i	i	i	i	i	nt
O=C(NCCN1CCOCC1)C1CC(=O)N(c2ccc(F)cc2)C1 (stereo not drawn)	i	i	i	i	i	nt

High-throughput results: PubChem, several laboratories
